Assay [1] concerns Staphylococcus aureus. Kind of assay: The compound was tested in vitro for minimum inhibitory concentration against Staphylococcus aureus 753. The assay is classed as functional, staphylococcus aureus smith. A digest of the protocol:
(§1)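 Agar dilution on Mueller-Hinton agar using 2-fold serial dilutions, giving final 128 to 0.0156 μg/mL (extended to 0.000977 μg/mL where needed). Inoculum was overnight broth culture diluted 100-fold, about 3×10^4 CFU/spot, applied by replicator. MIC read after overnight incubation at 36 °C.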

The test system of the next assay is Citrobacter freundii. The experiment in a line: The compound was tested in vitro for minimum inhibitory concentration against Citrobacter Freundii BS-16. The assay is classed as functional. A digest of the protocol:
as §1

In assay [2] the test system is Staphylococcus aureus. Kind of assay: The compound was tested in vitro for minimum inhibitory concentration against Staphylococcus aureus 67-0. The assay is classed as functional. A digest of the protocol: as §1
In another assay the test system is Enterococcus faecalis. The experiment in a line: The compound was tested in vitro for minimum inhibitory concentration against Enterococcus faecalis ATCC 29212. The assay is classed as functional. A digest of the protocol:
as §1

In another assay the test system is Proteus mirabilis. Kind of assay: The compound was tested in vitro for minimum inhibitory concentration against Proteus mirabilis 90. The assay is classed as functional. Summed up: (§2)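 Proteus MICs by agar dilution on Mueller-Hinton medium containing 3% agar. Serial 2-fold dilutions gave final 128 to 0.0156 μg/mL (further to 0.000977 μg/mL). Inoculum was overnight broth diluted 100-fold, about 3×10^4 CFU/spot. Plates read after overnight incubation at 36 °C.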

Another assay has as its system Proteus vulgaris. Kind of assay: The compound was tested in vitro for minimum inhibitory concentration against Proteus vulgaris 1028 BC. The assay is classed as functional. A digest of the protocol: as §2
In another assay the test system is Micrococcus luteus. The experiment in a line: The compound was tested in vitro for minimum inhibitory concentration against Micrococcus luteus ATCC 9341. The assay is classed as functional. A digest of the protocol: as §1
For another assay, the system named is Serratia marcescens. Kind of assay: The compound was tested in vitro for minimum inhibitory concentration against Serratia marcescens 1071. The assay is classed as functional. A digest of the protocol: as §1
Assay [3] has as its system Pseudomonas aeruginosa. The experiment in a line: (§3) Effective dose against mouse infected with Pseudomonas aeruginosa 8780 (LDs-240). The assay is classed as functional. A digest of the protocol: (§4)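 CD1 Swiss albino mice (18-20 g) infected intraperitoneally with 0.5 mL of diluted bacterial suspension. Challenge expressed as a multiple of LD50. Drug given subcutaneously at the dorsal neck base within 5 min of infection (1.0 mL), with a second treatment 3 h after infection. Dose range 250 to 0.05 mg/kg. Six mice per group. ED50 by the Reed-Muench method.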

In assay [4] the test system is Streptococcus pneumoniae. Kind of assay: (§5) Effective dose against mouse infected with Streptococcus pneumoniae 6301(LDs-5623). The assay is classed as functional. A digest of the protocol: (§6)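 Mouse protection test in CD1 Swiss albino mice (18-20 g) given an intraperitoneal challenge (0.5 mL of diluted culture), expressed as a multiple of LD50. A single subcutaneous dose of 1.0 mL test solution was given at the dorsal neck base within 5 min of infection. Dose range 250 to 0.05 mg/kg. Six mice per group. ED50 (protective dose) by Reed-Muench.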

A further assay relates to Klebsiella pneumoniae. The experiment in a line: The compound was tested in vitro for minimum inhibitory concentration against Klebsiella pneumoniae A. The assay is classed as functional. A digest of the protocol:
as §1

The next assay has as its system Streptococcus pyogenes. Kind of assay: The compound was tested in vitro for minimum inhibitory concentration against Streptococcus pyogenes. The assay is classed as functional. Summed up:
(§7)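 Streptococci tested by agar dilution on brain heart infusion agar with 20 units/mL bovine liver catalase. Final drug range 128 to 0.0156 μg/mL by 2-fold steps, extended to 0.000977 μg/mL when required. Inoculum about 3×10^4 CFU/spot from overnight broth diluted 100-fold. MIC after overnight incubation at 36 °C.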

For assay [5], the system named is Staphylococcus aureus. Kind of assay: animal or person. The conditions noted are these: in Mus musculus.
Assay [6] relates to Escherichia coli. Kind of assay: Inhibitory activity on replicative DNA biosynthesis in Escherichia coli H560 (permeabilised cells). The assay is classed as functional, organism-based. A digest of the protocol: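 E. coli H560 cells permeabilized with toluene. ATP-dependent incorporation of [3H]thymidine into trichloroacetic acid-insoluble material was measured. IC50 taken as the concentration giving 50% inhibition.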

Assay [7] has as its system Streptococcus pneumoniae. The experiment in a line: The compound was tested in vitro for minimum inhibitory concentration against Streptococcus pneumoniae 6301. The assay is classed as functional. Summed up:
as §7

Assay [8] relates to Escherichia coli. Kind of assay: The compound was tested in vitro for minimum inhibitory concentration against Escherichia coli ATCC 25922. The assay is classed as functional. A digest of the protocol: as §1
Assay [9] concerns Pseudomonas aeruginosa. The experiment in a line: The compound was tested in vitro for minimum inhibitory concentration against Pseudomonas aeruginosa 8780. The assay is classed as functional. Summed up:
as §1

The test system of assay [10] is Escherichia coli. The experiment in a line: The compound was evaluated for the inhibition of [14C]- Pen G binding to Escherichia coli UB1005 penicillin-binding protein 3 60 kDa. A digest of the protocol: (§8)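 Membranes from sonicated E. coli UB1005 were solubilized. Binding to penicillin-binding proteins was measured as inhibition of [14C]penicillin G binding.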

The test system of assay [11] is Escherichia coli. Kind of assay: The compound was evaluated for the inhibition of [14C]- Pen G binding to Escherichia coli UB1005 penicillin-binding protein 1b 90 kDa. A digest of the protocol: as §8
For assay [12], the species on record is Mus musculus. Kind of assay: Effective dose against mouse infected with Staphylococcus aureus 753 (MR) (LDs-6). The assay is classed as functional. Summed up: as §6
The next assay has as its system Enterobacter cloacae. Kind of assay: The compound was tested in vitro for minimum inhibitory concentration against Enterobacter cloacae P99. The assay is classed as functional.
Assay [13] is filed under the species Mus musculus. Described as §3. The assay is classed as functional. A digest of the protocol:
as §4

The species entered for assay [14] is Mus musculus. The assay is described as §5. The assay is classed as functional. Summed up:
as §6

The test system of assay [15] is Escherichia coli. The experiment in a line: The compound was evaluated for the inhibition of [14C]- Pen G binding to Escherichia coli UB1005 penicillin-binding protein 2 66 kDa. Summed up:
as §8

Assay [16] has as its system Staphylococcus aureus. The experiment in a line: The compound was tested in vitro for minimum inhibitory concentration against Staphylococcus aureus smith. The assay is classed as functional. Summed up: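 Agar dilution MIC on Mueller-Hinton agar. Compounds were serially diluted 2-fold in water; final agar concentrations ran from 128 to 0.0156 μg/mL, extended to 0.000977 μg/mL for very active compounds. Spots were inoculated by replicator with overnight broth cultures diluted 100-fold, about 3×10^4 CFU/spot. MIC was read after overnight incubation at 36 °C.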

Assay [17] concerns Escherichia coli. Kind of assay: The compound was tested in vitro for minimum inhibitory concentration against Escherichia coli TEM-1. The assay is classed as functional. A digest of the protocol: as §1
Assay [18] deals with Escherichia coli. The experiment in a line: The compound was tested in vitro for minimum inhibitory concentration against Escherichia coli 257. The assay is classed as functional. A digest of the protocol:
as §1

Assay [19] deals with Escherichia coli. Kind of assay: Minimum inhibitory concentration for inhibition of [14C]- Pen G binding to Escherichia coli UB1005. The assay is classed as functional. A digest of the protocol:
as §8

The subject of assay [20] is Pseudomonas aeruginosa. Kind of assay: The compound was tested in vitro for minimum inhibitory concentration against Pseudomonas aeruginosa 18S/H. The assay is classed as functional. Summed up: as §1
Assay [21] deals with Escherichia coli. Kind of assay: The compound was evaluated for the inhibition of [14C]- Pen G binding to Escherichia coli UB1005 penicillin-binding protein 1a 90 kDa. A digest of the protocol: as §8

Converted amounts (≈) assume the structure as drawn.

In the case of `O=C(O)c1cn(C2CC2)c2cc(N3CCNCC3)c(F)cc2c1=O` [CIPROFLOXACIN], the minimum inhibitory concentration (MIC) in the assay with Staphylococcus aureus [1] was found to be 0.25 µg/mL (≈ 0.754 µM); against Citrobacter freundii, 0.031 µg/mL (≈ 0.0936 µM); against Staphylococcus aureus [2] it was 0.5 µg/mL (≈ 1.51 µM); in the assay on Enterococcus faecalis, 1 µg/mL (≈ 3.02 µM); against Proteus mirabilis, 0.063 µg/mL (≈ 0.19 µM); in the assay on Proteus vulgaris it was 0.016 µg/mL (≈ 0.0483 µM). The MIC against Micrococcus luteus worked out at 2 µg/mL (≈ 6.04 µM); in the assay with Serratia marcescens, 0.063 µg/mL (≈ 0.19 µM); with Klebsiella pneumoniae, 0.25 µg/mL (≈ 0.754 µM); in the assay with Streptococcus pyogenes, 0.5 µg/mL (≈ 1.51 µM); with Streptococcus pneumoniae [7], 1 µg/mL (≈ 3.02 µM). Moreover, the figures for the ED50 with Pseudomonas aeruginosa [3], in the assay on Streptococcus pneumoniae [4] and with Staphylococcus aureus [5] were 3 mg/kg, over 50 mg/kg and 2 mg/kg, respectively. Besides, the IC50 in the assay with Escherichia coli [6] came to 0.3 µg/mL (≈ 0.905 µM).

`CO/N=C(\C(=O)N[C@@H]1C(=O)N2C(C(=O)O)=C(COC(C)=O)CS[C@H]12)c1csc(N)n1` [CEFOTAXIME]: the MIC was 0.063 µg/mL (≈ 0.138 µM) in the assay with Escherichia coli [8]; 16 µg/mL (≈ 35.1 µM) with Pseudomonas aeruginosa [9]; over 128 µg/mL in the assay with Staphylococcus aureus [1]; 32 µg/mL (≈ 70.3 µM) in the assay on Citrobacter freundii; over 128 µg/mL against Staphylococcus aureus [2]; 0.25 µg/mL (≈ 0.549 µM) with Enterococcus faecalis. For the same molecule, the MIC is under 0.016 µg/mL with Proteus mirabilis; over 128 µg/mL against Proteus vulgaris; 0.031 µg/mL (≈ 0.0681 µM) in the assay with Micrococcus luteus; 32 µg/mL (≈ 70.3 µM) with Serratia marcescens; 64 µg/mL (≈ 141 µM) in the assay on Enterobacter cloacae; 0.031 µg/mL (≈ 0.0681 µM) in the assay on Klebsiella pneumoniae. Besides, the minimal inhibitory concentration (MIC) against Streptococcus pyogenes was under 0.016 µg/mL; in the assay on Staphylococcus aureus [16] it was 2 µg/mL (≈ 4.39 µM); in the assay on Escherichia coli [17], 0.063 µg/mL (≈ 0.138 µM); in the assay with Escherichia coli [18], 0.031 µg/mL (≈ 0.0681 µM); in the assay with Escherichia coli [19], 0.06 µg/mL (≈ 0.132 µM); against Pseudomonas aeruginosa [20] it was 128 µg/mL (≈ 281 µM). Moreover, the MIC against Streptococcus pneumoniae [7] was under 0.016 µg/mL. Besides, the Inhibitory concentration with Escherichia coli [10] is under 0.1 µg/mL; with Escherichia coli [11], 0.5 µg/mL; with Escherichia coli [15], 100 µg/mL; in the assay on Escherichia coli [21], under 0.1 µg/mL. The values for the ED50 in the assay filed under Mus musculus [12], in the assay listed under Mus musculus [13] and in the assay filed under Mus musculus [14] were over 100 mg/kg, over 100 mg/kg and 15 mg/kg, respectively.

(Values after ChEMBL document CHEMBL1125212, “Dual-action cephalosporins: cephalosporin 3'-quinolone carbamates” (J Med Chem, 1991).)
